Reference: ChEMBL document CHEMBL4011658 (J Med Chem, 2017)
In brackets after ≈: the same amount, converted by molar mass. Activity calls are given as the source filed them. No cut-off for these calls is given here.

Columns and labels:
[1] = system: Vero; experiment: Cytotoxicity against African green monkey Vero cells assessed as reduction in cell viability after 48 hrs by neutral red uptake assay; assay type: cell-based; details: chlorocebus sabaeus
Summary of the method: (§1)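 Cells seeded at 25 000 per well and grown 24 h to confluence, then exposed to peptides up to 10 μg/mL for 48 h; viability by modified neutral red uptake; doxorubicin positive control, DMSO negative control.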

[2] = system: Cryptococcus neoformans; experiment: Antifungal activity against Cryptococcus neoformans ATCC 90113 after 70 to 74 hrs by alamar blue dye based CLSI method; assay type: functional
[3] = system: Cryptococcus neoformans; experiment: Disruption of plasma membrane in Cryptococcus neoformans ATCC 350 at 0.39 ug/ml after 1 hr by uranyl acetate/lead acetate staining based transmission electron microscopic analysis; assay type: functional
[4] = Selectivity index, ratio of cytotoxicity against African green monkey VERO cells to IC50 for methicillin-resistant Staphylococcus aureus ATCC 33591; assay type: toxicity, cell-based; details: read-out: Selectivity Index
Summary of the method: (§2)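 Selectivity index is the ratio CTX/IC50. For CTX, cells were seeded at 25 000 per well and grown 24 h, then given peptide up to 10 μg/mL for 48 h, with neutral red uptake read-out. […] OD530 was read before and after 16−20 h at 35 °C.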

[5] = system: Staphylococcus aureus; experiment: Antibacterial activity against methicillin-resistant Staphylococcus aureus ATCC 33591 after 16 to 20 hrs by alamar blue dye based CLSI method; assay type: functional
[6] = system: Cryptococcus neoformans; experiment: Induction of nuclear fragmentation in Cryptococcus neoformans ATCC 350 at 0.39 ug/ml after 1 hr by DAPI staining based confocal microscopic analysis; assay type: functional
[7] = Selectivity index, ratio of cytotoxicity against pig LLC-PK1 cells to IC50 for Cryptococcus neoformans ATCC 90113; assay type: toxicity, cell-based; details: read-out: Selectivity Index
[8] = system: Cryptococcus neoformans; experiment: Disruption of cell wall membrane in Cryptococcus neoformans ATCC 350 at 0.39 ug/ml after 1 hr by uranyl acetate/lead acetate staining based transmission electron microscopic analysis; assay type: functional
[9] = system: BT-549; experiment: Cytotoxicity against human BT549 cells assessed as reduction in cell viability after 48 hrs by neutral red uptake assay; assay type: cell-based; details: bt-549, 48 h; summary of the method: as §1
[10] = Selectivity index, ratio of cytotoxicity against human SK-MEL cells to IC50 for Cryptococcus neoformans ATCC 90113; assay type: toxicity, cell-based; details: read-out: Selectivity Index
[11] = Selectivity index, ratio of cytotoxicity against human SK-MEL cells to IC50 for methicillin-resistant Staphylococcus aureus ATCC 33591; assay type: toxicity, cell-based; details: read-out: Selectivity Index; summary of the method: as §2
[12] = system: Escherichia coli; experiment: Antibacterial activity against Escherichia coli ATCC 35218 after 16 to 20 hrs by alamar blue dye based CLSI method; assay type: functional
[13] = system: Cryptococcus neoformans; experiment: Synergistic antifungal activity against Cryptococcus neoformans ATCC 350 assessed as fold reduction in MIC in presence of amphotericin B by checkerboard method relative to control; assay type: functional
[14] = Metabolic stability of the compound assessed as trypsin (unknown origin)-mediated compound hydrolysis at compound to trypsin ratio of 100 to 0.5 after 2 hrs by RP-HPLC analysis; assay type: ADME; details: human
Summary of the method: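 Peptide:trypsin 100:0.5 mol/mol in 0.1 M NH4CO3, 0.1 mM CaCl2, pH 8.3, shaken at 37 °C, 200 rpm; aliquot analysed by RP-HPLC, retention time and peak intensity compared with untreated peptide; 2 h sampling per results text.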

[15] = system: SK-OV-3; experiment: Cytotoxicity against human SKOV3 cells assessed as reduction in cell viability after 48 hrs by neutral red uptake assay; assay type: cell-based; details: sk-ov-3, 48 h; summary of the method: as §1
[16] = Selectivity index, ratio of cytotoxicity against African green monkey VERO cells to IC50 for Staphylococcus aureus ATCC 29213; assay type: toxicity, cell-based; details: read-out: Selectivity Index
Summary of the method: (§3)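 Selectivity index is the ratio CTX/IC50. For CTX, cells were seeded at 25 000 per well and grown 24 h, then exposed to peptide up to 10 μg/mL for 48 h, with viability by neutral red uptake. […] The inoculum was 5 × 10^5 CFU/mL, with OD530 read before and after incubation.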

[17] = system: SK-MEL; experiment: Cytotoxicity against human SK-MEL cells assessed as reduction in cell viability after 48 hrs by neutral red uptake assay; assay type: cell-based; summary of the method: as §1
[18] = Selectivity index, ratio of cytotoxicity against human SKOV3 cells to IC50 for Staphylococcus aureus ATCC 29213; assay type: toxicity, cell-based; details: read-out: Selectivity Index; summary of the method: as §3
[19] = system: Cryptococcus neoformans; experiment: Induction of morphological changes in Cryptococcus neoformans ATCC 350 assessed as cell wall breakage at 0.39 ug/ml after 1 hr by uranyl acetate/lead acetate staining based scanning electron microscopic analysis; assay type: functional
[20] = system: Cryptococcus neoformans; experiment: Induction of membrane permeabilization in Cryptococcus neoformans ATCC 350 assessed as increase in propidium iodide uptake at 0.39 ug/ml after 1 hr by confocal microscopic analysis; assay type: functional
[21] = system: Cryptococcus neoformans; experiment: Synergistic antifungal activity against Cryptococcus neoformans ATCC 350 in presence of fluconazole by checkerboard method; assay type: functional
[22] = Selectivity index, ratio of cytotoxicity against human BT549 cells to IC50 for Cryptococcus neoformans ATCC 90113; assay type: toxicity, cell-based; details: read-out: Selectivity Index
[23] = system: Candida; experiment: Antifungal activity against Candida; assay type: functional
[24] = system: Staphylococcus aureus; experiment: Antibacterial activity against Staphylococcus aureus ATCC 29213 after […] hrs by alamar blue dye based CLSI method; assay type: functional
[25] = system: Cryptococcus neoformans; experiment: Synergistic antifungal activity against Cryptococcus neoformans ATCC 350 in presence of amphotericin B by checkerboard method; assay type: functional
[26] = Selectivity index, ratio of cytotoxicity against pig LLC-PK1 cells to IC50 for Staphylococcus aureus ATCC 29213; assay type: toxicity, cell-based; details: read-out: Selectivity Index; summary of the method: as §3
[27] = Selectivity index, ratio of cytotoxicity against human BT549 cells to IC50 for Staphylococcus aureus ATCC 29213; assay type: toxicity, cell-based; details: read-out: Selectivity Index; summary of the method: as §3
[28] = system: Cryptococcus neoformans; experiment: Synergistic antifungal activity against Cryptococcus neoformans ATCC 350 assessed as fold reduction in amphotericin B MIC by checkerboard method relative to amphotericin B alone; assay type: functional
[29] = system: Cryptococcus neoformans; experiment: Induction of membrane permeabilization in Cryptococcus neoformans ATCC 350 at 0.39 ug/ml after 1 hr using FITC labeled compound by confocal microscopic analysis; assay type: functional
[30] = Selectivity index, ratio of cytotoxicity against human SKOV3 cells to IC50 for methicillin-resistant Staphylococcus aureus ATCC 33591; assay type: toxicity, cell-based; details: read-out: Selectivity Index; summary of the method: as §2
[31] = system: Cryptococcus neoformans; experiment: Antifungal activity against Cryptococcus neoformans ATCC 350 after 70 to 74 hrs by alamar blue dye based CLSI method; assay type: functional
[32] = system: Cryptococcus neoformans; experiment: Synergistic antifungal activity against Cryptococcus neoformans ATCC 350 assessed as fold reduction in MIC in presence of fluconazole by checkerboard method relative to control; assay type: functional
[33] = system: Cryptococcus neoformans; experiment: Fungicidal activity against Cryptococcus neoformans ATCC 350 at 0.39 ug/ml up to 4 hrs by time kill assay; assay type: functional
[34] = Selectivity index, ratio of cytotoxicity against African green monkey VERO cells to IC50 for Cryptococcus neoformans ATCC 90113; assay type: toxicity, cell-based; details: read-out: Selectivity Index
[35] = Selectivity index, ratio of cytotoxicity against pig LLC-PK1 cells to IC50 for methicillin-resistant Staphylococcus aureus ATCC 33591; assay type: toxicity, cell-based; details: read-out: Selectivity Index; summary of the method: as §2
[36] = system: LLC-PK1; experiment: Cytotoxicity against pig LLC-PK1 cells assessed as reduction in cell viability after 48 hrs by neutral red uptake assay; assay type: cell-based, Sus scrofa; details: llc-pk1, 48 h; summary of the method: as §1
[37] = Selectivity index, ratio of cytotoxicity against human SK-MEL cells to IC50 for Staphylococcus aureus ATCC 29213; assay type: toxicity, cell-based; details: read-out: Selectivity Index; summary of the method: as §3
[38] = Selectivity index, ratio of cytotoxicity against human SKOV3 cells to IC50 for Cryptococcus neoformans ATCC 90113; assay type: toxicity, cell-based; details: read-out: Selectivity Index
[39] = Selectivity index, ratio of cytotoxicity against human BT549 cells to IC50 for methicillin-resistant Staphylococcus aureus ATCC 33591; assay type: toxicity, cell-based; details: read-out: Selectivity Index; summary of the method: as §2
[40] = system: Aspergillus; experiment: Antifungal activity against Aspergillus; assay type: functional
[41] = system: Cryptococcus neoformans; experiment: Synergistic antifungal activity against Cryptococcus neoformans ATCC 350 assessed as fold reduction in fluconazole MIC by checkerboard method relative to fluconazole alone; assay type: functional

For `COC(=O)[C@H](Cc1c[nH]c(-c2ccc(-c3ccccc3)cc2)n1)NC(=O)[C@H](Cc1c[nH]c2ccccc12)NC(=O)[C@@H](N)Cc1c[nH]c(-c2ccc(-c3ccccc3)cc2)n1`, the Activity [1] was > 10 µg/mL, the IC50 [2] was 0.35 µg/mL (≈ 0.439 µM) and the MFC [2] was 0.63 µg/mL (≈ 0.791 µM). For the same compound, the MIC [2] was 0.63 µg/mL (≈ 0.791 µM), the Activity [3] was “Active” and the selectivity ratio [4] was > 5.18. The IC50 [5] was 1.93 µg/mL (≈ 2.42 µM), the MBC [5] was 10 µg/mL (≈ 12.5 µM) and the MIC [5] was 5 µg/mL (≈ 6.27 µM). For the same compound, the Activity [6] was “Active”, the selectivity ratio [7] was > 28.6 and the Activity [8] was “Active”. The Activity [9] was > 10 µg/mL, the selectivity ratio [10] was > 28.6 and the selectivity ratio [11] was > 5.18. The Activity [12] was “inactive”, the “fold change (FC)” value [13] was 32 and the Stability [14] was “Stable”. The Activity [15] was > 10 µg/mL, the selectivity ratio [16] was > 3.9 and the Activity [17] was > 10 µg/mL. The selectivity ratio [18] was > 3.9, the Activity [19] was “Active” and the Activity [20] was “Active”. The “fractional inhibitory concentration index (FICI)” value [21] was 0.308, the selectivity ratio [22] was > 28.6 and the Activity [23] was “inactive”. The IC50 [24] was 2.56 µg/mL (≈ 3.21 µM), the MBC [24] was > 20 µg/mL and the MIC [24] was > 20 µg/mL. For the same compound, the “fractional inhibitory concentration index (FICI)” value [25] was 0.092, the selectivity ratio [26] was > 3.9 and the selectivity ratio [27] was > 3.9. For the same compound, the “fold change (FC)” value [28] was 16, the Activity [29] was “Active” and the selectivity ratio [30] was > 5.18. For the same compound, the MIC [31] was 0.44 µM (≈ 0.351 µg/mL), the “fold change (FC)” value [32] was 16 and the Activity [33] was “Active”. The selectivity ratio [34] was > 28.6, the selectivity ratio [35] was > 5.18 and the Activity [36] was > 10 µg/mL. The selectivity ratio [37] was > 3.9, the selectivity ratio [38] was > 28.6 and the selectivity ratio [39] was > 5.18. For the same compound, the Activity [40] was “inactive” and the “fold change (FC)” value [41] was 4.
